Data published in the EternaBench riboswitch data.

System: MS2 coat protein
Experiment: apparent Kd, MS2 coat protein; higher = weaker binding; RNA-MaP array; FMN 200 µM where present
Summary of the method: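 Green signal from SNAP-549-labelled MS2 coat protein was normalised to red-channel RNA signal and to the median Fmax of control clusters. The protein was titrated from 0.7 or 1.5 nM, doubling to 3 µM, without and then with constant ligand, over designs transcribed by stalled E. coli RNA polymerase on Illumina sequencing-chip clusters, in 100 mM Tris-HCl pH 7.5, 80 mM KCl, 4 mM MgCl2, BSA, DTT, yeast tRNA and Tween-20. The apparent Kd is the median of filtered per-cluster binding-curve fits.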

[1] = designed as: OFF switch for flavin mononucleotide, no ligand
[2] = ligand present: flavin mononucleotide, designed as: OFF switch for flavin mononucleotide
[3] = designed as: ON switch for flavin mononucleotide, no ligand
[4] = ligand present: flavin mononucleotide, designed as: ON switch for flavin mononucleotide

| Sequence | apparent Kd [1] [nM] | apparent Kd [2] [nM] | apparent Kd [3] [nM] | apparent Kd [4] [nM] |
| --- | --- | --- | --- | --- |
| GCAGAAGUAGUGAGGAUAUGCUCUACCUCGGUAGAGCAGAAGGCACAUGAGGAUCACCCAUGUGAUUCUUCUGC | 26.9 | 158 | – | – |
| UGUCGGAGCAGAGGAUAUUACAUGAGGAUCACCCAUGUAGGUACCAAUAGCUGGAAACAGCAAUGUAAGAAGGCUGCUCCGACA | 280 | 408 | – | – |
| GGACGUCUCAUUAACAUGAGGAUCACCCAUGUCGAUAGACAUGAGGAUAUGGAUCCGAAUCGGAUCCAGAAGGCAUGGACGUCC | – | – | 1170 | 72.4 |
| GUGUAGCAAGGAUAUACAUGAGGAUCACCCAUGUGAAUAAGAUAGAAUAAGAUAAAGUGUAGAAGGUGUAGUGU | 35.3 | 35.7 | – | – |
| AUGCUCGUGUGAGGAUAUGCCGCCGUUUCGGCUGCAGAAGGUGCUACGUUACAUGAGGAUCACCCAUGUCUCUGUUGUUUCGUG | – | – | 24.4 | 25.5 |
| CCAGUGUCAGGAUAUAUCACAAAGAACCCAACCGGGCUUUGGUAGAAGGGACAUGAGGAUCACCCAUGUUGUUU | 30.9 | 44 | – | – |
| GUGACGAAUGUAGGAUAUGCUGACCAAUGGUCAGCAGAAGGACAUGAGGAUCACCCAUGUCAUCCUUAUAAUGAAUAACGUCAC | 13.5 | 18.6 | – | – |
| AACGUCCUAGGAUAUACGCUGGGACUCGCCAUGUGGGCCCUACAUGAGGAUCACCCAUGUAGAAGGAGGACAUG | 19.5 | 12.9 | – | – |
| GGAUUACAUGAGGAUCACCCAUGUGAGGAUAUCGAUGUCCUCAAUGAAGUGCGGGACUCGAGAAGGCACUUGGA | 78.5 | 108 | – | – |
| GGGUACAUCUGAGGAUAUCAUGUAAAUACAUGAGGAUCACCCAUGUCGAUGGAGACAUCGGAGAUUGAGAAGGCCGAUGUACCG | – | – | 263 | 14 |
| AGAGACUUGGGAGGAUAUGCCUGAUGGACACGGGCAGAAGGCCCAAACAUGAGGAUCACCCAUGUAUCUACGCCUUGAACGGGC | – | – | 236 | 17.7 |
| CUCAAACAUGAGGAUCACCCAUGUGUUGUCAUGGGAGGAUAUCCCAGUUCGUUGUCGUCGGGAGAAGGCCUAUGUC | – | – | 65 | 29.3 |
| CGUAUGUCAGGAUAUGCGUAUGCCACCCAGGACGGGCGGCAGCAGAAGGGACAUGAGGAUCACCCAUGUUCGGG | 75 | 68.4 | – | – |
| CUGACGUUUGAAGGAUAUGACAUGUUGAAGCGUAUUGACAGCCCUGCACAUGAGGAUCACCCAUGUCAGAAGGUCAACCGUUGA | 7.11 | 20.3 | – | – |
| GGUUCCAACACAGGAUAUGCUAUCCUUUGGGUAGCAGAAGGGUGAAAACAUGAGGAUCACCCAUGUGGAACCGGGCGUGAGCCC | – | – | 412 | 46.5 |
| UGAUCGAGAGAUCUUAGAUUCUGGUAGGAUAUACAUAUUGUAAUAUAGACAUGAGGAUCACCCAUGUAGAAGGACUAGAGUCUA | 6.6 | 11.5 | – | – |
| UUGGCCGUCGUAGGAUAUGUAGGAUAUUCCUACAUGAGGAUCACCCAUGUUGACAUGGAAGAAGGACAGAAGGACGAUGUCCAU | – | – | 365 | 4.87 |
| GGAAUAAAUGCAGGAUAUACGUGGAAAGCCUUCAACAUGAGGAUCACCCAUGUAGAAGGGCAUCUCCCGACCGAAUCGGAUCUC | 5.72 | 6.25 | – | – |
| GCAUCCAUAGUGAGGAUAUACCUCUGGAUACAUAGGUAGAAGGCACAUGAGGAUCACCCAUGUUCCUAGGAUGC | 20.2 | 40.1 | – | – |
| UUUUUGUAAGAGAAGGAGGACUUCAUGAGGAUCACCCAUGUGUUAGUACUUAGGAUAUUUGACAACAUGAGGAUCACCCAUGUC | – | – | 72 | 70.1 |
| UUUAUUUUUAGAGGAUAUAUUGUGUGUGAGAGAAUAGAAGGCUAAACAUACAUGAACAUGAGGAUCACCCAUGUCACCCAUGUU | – | – | 78.2 | 54.9 |
| AUGCCUUAUGUAGGAUAUGCAUAGAGUUGCUAUGCAGAAGGACAUGAGGAUCACCCAUGUAUGUAUACCUUACAAAUCUAGCAU | 38.6 | 230 | – | – |
| CCUCUACAUGAGGAUCACCCAUGUGAGGAUAUGCGAGGCGCGCCCGAUAGGCGCGCCGGUAGAAGGCAUGUGGU | 23.5 | 50.5 | – | – |
| UACAUCAAUGAAGGAUAUCGAUAUCCAACAUGAGGAUCACCCAUGUUGAGGAUCACCCAUGUAAAUGAGAAGGUUAACAUAACU | – | – | 94.9 | 83.3 |

| Sequence | apparent Kd [1] [nM] | apparent Kd [2] [nM] | apparent Kd [3] [nM] | apparent Kd [4] [nM] |
| --- | --- | --- | --- | --- |
| CUUUUGUGAGGAUAUCAGUAGUAGAACAAUAGUACUACUACUGAGAAGGCACAUGAGGAUCACCCAUGUUCUUC | 33.5 | 118 | – | – |
| AAUAUGUGAGGAUAUCAGGUGUGCUAGCGUACUGGUACAUCUGAGAAGGCACAUGAGGAUCACCCAUGUAUCUU | 24.4 | 87.4 | – | – |
| CCAGAUAUGUGAGGAUAUAUAGUGGAAUACACUAUAGAAGGUAUGUGAGAACAUGAGGAUCACCCAUGUCAUUGGUUAUCUGGA | – | – | 29.7 | 35.6 |
| CACGGCAUCGGAGGAUAUACAUGAGGAUCACCCAUGUGGGUUGUACGCCGUGUAGAAGGCCGAGACCACCUUCUAGCUGGGAAG | 11.7 | 33.1 | – | – |
| GUUUUUUCUCAUGUACAUGAGGAACAUGAGGAUCACCCAUGUAGAAGGAAUUUUUUUAAGUUUAGUUAGGAUAUACAUAUAUUG | 48.8 | 28.6 | – | – |
| UCUAUGUAGAUUCGUCAAUACAGUAAGGAUAUGAGAUACAUGAGGAUCACCCAUGUGCAUGUGGAUUAGAAGGUACAAUUAACU | 83.7 | 73.9 | – | – |
| CAGCUACCCAGUAUGGGUUUAUGUGCAGAAGGCCAGGUACAUGAGGAUCACCCAUGUAAAGAUAUGGAGGAUAUGUUAGUGAAU | – | – | 17.9 | 6.66 |
| UUUGACGUCGUAGGAUAUGUAGGAUAUUCCUACAUGAGGAUCACCCAUGUUGACAUGGAAGAAGGACAGAAGGACGAUGUCCAU | – | – | 304 | 5.56 |
| CCGGAAAUGCAGGAUAUCGUAUCGGAUACGAUACGAGAAGGGUAUACAUGAGGAUCACCCAUGUGUCCUCCCGG | 38.3 | 109 | – | – |
| CUGAUGUGAGGAUAUCGGGCUACGGCCAGGCCGCUAGCAUUCGAGAAGGCACAUGAGGAUCACCCAUGUGAGAA | 25.4 | 39.8 | – | – |
| GUUUUCGCGUGAGGAUAUGCUCGCAUUUCAAGAGCAGAAGGUAUGUCUAUAGACAUGAGGAUCACCCAUGUAUUUAUCAUUGAA | – | – | 226 | 160 |
| GUAUAUCACUAAGGAUAUCUGUAUUUUGUUGAAACAUGAGGAUCACCCAUGUUCAUGAAAUUAUAGGAGAAGGUAGAGAUAUAC | – | – | 4.96 | 4.57 |
| GCGUACAUCGGAGGAUAUCAUGUAAAUACAUGAGGAUCACCCAUGUCGAUGGAGACAUCGGAGAUUGAGAAGGCCGAUGUACCG | – | – | 157 | 8.42 |
| AGAUCACAUGAGGAUCACCCAUGUGAGGAUAUGGACUGAAGAGCUUCGGCUCUUCAGUCCAGAAGGCACUAUGA | 27.3 | 35 | – | – |
| GGAGAGUUCACAGGAUAUCAUGGGUAGUUAUUUUGAGAAGGGUGAACAAGGAACAUGAGGAUCACCCAUGUAUCCUGGAAGGGC | – | – | 39.9 | 60.5 |
| UUUUACAUAGGAUAUAGUUUCUUUUACAUGAGGAUCACCCAUGUCUCUCCUCUCUCUCUUCUAGAAGGAUGUUUCU | 80.1 | 72 | – | – |
| UGCAUGUAAGGAUAUGCAACCGGCGCUCAUUCGCCGGUCAAGCAGAAGGUACAUGAGGAUCACCCAUGUGUCCG | 31.3 | 139 | – | – |
| AAUUAUUAUUGAGGAUAUCGUAGUGAAACACUACGAGAAGGCGGUAUAAACAUGAGGAUCACCCAUGUGAGCCUGAUGCUUAUG | 28.9 | 58.9 | – | – |
| GUCAGCUCGUGAGGAUAUACAACACUGCUUCGGCAGUUUAUUAAGAUCACAUGAGGAUCACCCAUGUAGAAGGCACGAGCUGAU | 14.4 | 264 | – | – |
| AAUUGACACGUAGGAUAUCGCUCUUAAUUAACACGAGAAGGACGUACAUGAGGAUCACCCAUGUUAAAUGGUGUAGAUUAGUUG | 219 | 599 | – | – |
| UCUGGAGGAAAACAGACGAAGUGGCCAGAAGGUGAAUGCCACAUGAGGAUCACCCAUGUUUCGAUCAAGGAUAUGGUUUCUCAC | – | – | 185 | 72.4 |
| ACUUUGUUUGAGAAGGUGAAGUGGAAACAUGAGGAUCACCCAUGUAUUAGGAAGCCUGGUUUUGUCAAGGAUAUCGGGUAAAGA | – | – | 12 | 10.1 |
| CGCACGAGGCAAGGAUAUGCUGACAUGAGGAUCACCCAUGUGAGCAUGGGUCUGGUACGGGAUCAGCAGAAGGUGCACCGAGGU | 18.5 | 18.8 | – | – |
| UGUGAGUUGAUGUUAGAUAGGAGUACAUGAGGAUCACCCAUGUAGGAUAUUCAAAGACGAAGAUAGAAGAAGGACAUAGGUUUC | 21.4 | 18.1 | – | – |
